Only some compounds are listed: those with a hit (about 3.5% of all), similar ones and a draw of the others.
RGS4 act – RGS4 potentiation or activation. HEK293 M3R/inducible RGS4, carbachol calcium flux Fluo4; active compounds read low. B-score at 10 µM. actives 0.92% (n = 310,000). AID 463111;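 active means B-score of the integrated calcium signal more than 4 SD below the library mean, with starting fluorescence not abnormally high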;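 further: negative B-score means reduced calcium response which marks RGS4 activation or potentiation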
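Material: Inducible-RGS4 HEK293 cells carrying M3 receptor; also added: carbachol at ECmax as muscarinic agonist stimulus; incubation: compound preincubation 20 min at room temperature before agonist; signal: Fluo4-AM (2 µM) calcium-flux fluorescence, kinetic read; measure: integrated calcium ratio converted to B score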
MrgX1 allo act – human MrgX1 positive allosteric modulation, primary screen; Q96LB2; actives 0.63% (n = 310,000); AID 588675; MrgX1-HEK293, Fluo-4 calcium flux, FDSS; active compounds read high; B-score at 10 µM;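 active means plate-corrected calcium response at least 3 library SD above typical, normal starting fluorescence, not activating the receptor alone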;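 further: compound read alongside a low EC10 to EC30 dose of BAM8-22 agonist; peak minus trough fluorescence over baseline measured at the second addition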
Target sequence (Q96LB2 whole entry, looked up): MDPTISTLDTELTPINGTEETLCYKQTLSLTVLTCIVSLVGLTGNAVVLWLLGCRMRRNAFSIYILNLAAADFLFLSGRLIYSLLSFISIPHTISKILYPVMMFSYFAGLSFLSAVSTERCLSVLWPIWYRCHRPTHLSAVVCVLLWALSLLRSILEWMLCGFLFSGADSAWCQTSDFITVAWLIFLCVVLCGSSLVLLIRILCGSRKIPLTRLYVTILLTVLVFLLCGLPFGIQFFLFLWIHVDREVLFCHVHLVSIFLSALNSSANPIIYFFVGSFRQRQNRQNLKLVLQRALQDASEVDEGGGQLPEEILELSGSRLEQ
RGS4 block – inhibitors of human RGS4 | HEK293 M3R/RGS4 inducible, Fluo-4 calcium flux; active compounds read high; triggered by carbachol at its EC20 | B-score at 10 µM | actives 0.45% (n = 310,000) | AID 463165;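 active means B-score, a plate-corrected calcium signal, over three deviations above library mean, with baseline fluorescence within five deviations of library mean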;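 further: RGS4 expression induced by doxycycline in cells with stable M3 receptor; B-score is computed from the integrated fluorescence ratio over baseline after carbachol; higher B-score means a larger calcium signal and so more RGS4 inhibition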
Target sequence (P49798 whole entry, looked up): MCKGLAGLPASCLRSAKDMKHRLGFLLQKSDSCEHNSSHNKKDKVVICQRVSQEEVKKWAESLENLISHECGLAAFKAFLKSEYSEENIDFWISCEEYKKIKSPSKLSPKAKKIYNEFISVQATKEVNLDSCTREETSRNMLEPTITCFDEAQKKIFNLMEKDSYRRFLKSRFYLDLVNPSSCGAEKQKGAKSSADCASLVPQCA
MrgX1 agonist – activates human MrgX1 receptor signaling; AID 588627; Q96LB2; MrgX1-HEK293 cells, Fluo-4 calcium fluorescence, agonist mode; active compounds read high; actives 0.44% (n = 310,000); B-score at 10 µM;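 active means calcium response B-score plate-corrected fluorescence ratio at least 3 library SD, with starting fluorescence B-score inside 5 SD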
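Assay system: MrgX1-expressing HEK293 cells / Amount: fifteen thousand cells per well / Doses: test compound in the initial addition of three / Timing: cells plated overnight, dye loaded 0.5 h 37 °C, 0.5 h room temperature / Technique: kinetic calcium dye fluorescence, Fluo-4 NW / Control set: positive and negative controls per plate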
MrgX1 antagonist – antagonists of human MrgX1 receptor. B-score at 10 µM. actives 1.3% (n = 310,000). MRGX1-HEK293 calcium flux, Fluo-4, BAM8-22 antagonism; active compounds read low;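 active means calcium-response B-score plate-corrected more than 3 library SD below zero, starting fluorescence within 5 deviations, no agonist response on first addition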;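 further: peak minus trough fluorescence over baseline after final BAM8-22 challenge near maximal dose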
MrgX1 ant reconf – human MrgX1 receptor antagonism, re-confirmation screen; shares compounds with MrgX1 antagonist; MrgX1-HEK293, BAM8-22 calcium flux, Fluo-4; active compounds read low; remaining BAM8-22 calcium response % of control (active compounds read low), % at 10 µM; actives 19% (n = 2,300); AID 602420;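 active means remaining agonist calcium response no higher than 100% minus 3 SD of agonist-only control wells, with starting fluorescence near control levels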;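 further: agonist BAM8-22 given at a near maximal EC90 to ECmax level; peak minus minimum fluorescence divided by baseline after agonist addition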
HEK293 Ca flux – counter-screen for MrgX1 antagonists: effect in parental HEK293 cells | shares compounds with MrgX1 antagonist | Fluo-4 calcium fluorescence, FDSS | fluorescence ratio F(max-min)/F0 at 10 µM | actives 2% (n = 4,000) | AID 624111;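 active means duplicate-averaged calcium fluorescence ratio at least three times the standard deviation of buffer wells, a nonspecific response in parental cells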
HEK293 Ca counter – MrgX1 allosteric activator counter-screen hit in parental HEK293 cells; shares compounds with MrgX1 antagonist; parental HEK293 calcium flux, Fluo-4 fluorescence ratio; active compounds read high; fluorescence ratio F(max-min)/F0 at 10 µM; actives 0.4% (n = 4,000); AID 624114;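 active means calcium fluorescence ratio, averaged over duplicates, at least 3 SD of the buffer-well ratio, meaning a nonspecific response in receptor-free cells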;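 further: untransfected parental HEK293 lacking MrgX1 used as counterscreen for MrgX1 allosteric activators; fluorescence change taken during the second addition on a kinetic imager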
HEK293 Ca cntr2 – activity in parental HEK293 cells lacking MrgX1 receptor | shares compounds with MrgX1 antagonist | Fluo-4 calcium fluorescence (FDSS); active compounds read high | fluorescence ratio F(max-min)/F0 at 10 µM | actives 8.7% (n = 4,000);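 active means calcium fluorescence ratio at least three times the spread of buffer wells, meaning a non-specific response in parental cells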
* = called active by the depositor; i = inactive; / = no result given.

SMILES	RGS4 act	MrgX1 allo act	RGS4 block	MrgX1 agonist	MrgX1 antagonist	MrgX1 ant reconf	HEK293 Ca flux	HEK293 Ca counter	HEK293 Ca cntr2
Cc1cccc(NC(=S)Nc2c(C)n(C)n(-c3ccccc3)c2=O)c1C	i	i	i	i	-18.1*	i	i	i	i
O=C(NCCCN1CCOCC1)c1ccc(Cl)cc1Cl	i	i	i	i	i	/	/	/	/
O=C(NCc1ccccc1)C(c1ccccc1F)N(C(=O)c1csnn1)C1CCCC1 (stereo unspecified)	i	i	i	i	i	/	/	/	/
CCNc1nc(OCCNC(C)=O)nc(N(C)C)n1	i	i	i	i	-4.81*	i	i	i	i
CCOc1cc(C(=O)NC(=S)Nn2cnnc2)cc(OCC)c1OCC	i	i	i	i	-4.53*	i	i	i	i
COCC(=O)Nc1nnc(COc2ccc(Cl)cc2)s1	i	i	i	i	-7.07*	i	i	i	i
COc1ccc(CCC(=O)Nc2nnc(C)s2)cc1	i	i	i	i	i	/	/	/	/
O=C(CSC1=NS(=O)(=O)c2cc(Cl)ccc2N1)Nc1ccccc1C(F)(F)F	i	i	i	i	-10.5*	i	i	i	i
C=CCn1c(C)cc(C(=O)CSc2nc3ccccc3[nH]2)c1C	i	i	i	i	-6.66*	70.5%*	i	i	i
COc1ccccc1CC(=O)Nc1ccc(Cl)cc1C(=O)O	i	i	i	i	i	/	/	/	/
Cc1ccc(N(Cc2cc3ccc(C)cc3[nH]c2=O)C(=O)c2cccs2)cc1	i	i	i	i	i	/	/	/	/
CCOc1ccc(S(=O)(=O)N2CCC(C(=O)N3CCN(Cc4ccccc4)CC3)CC2)cc1	i	i	i	i	i	/	/	/	/
CCCCc1ccc(NC(=O)Nc2cc(C)nn2C)cc1	i	i	i	i	i	/	/	/	/
CCOc1ccc2c(c1)C(NC(C)=O)C(=O)N2CCN1CCOCC1 (stereo unspecified)	i	i	i	i	-12.1*	i	i	i	i
O=C(CN1C(=O)NC2(CCCCC2)C1=O)Nc1cccc(S(=O)(=O)N2CCOCC2)c1	i	i	i	i	-5.38*	i	i	i	i
O=c1cc(N2CCCCC2)nc2n1CCCS2	i	i	i	i	-5.41*	i	i	i	i
O=C(O)c1ccc(CNCc2ccc(Cl)cc2Cl)cc1	i	i	i	i	-5.03*	i	i	i	i
Cc1ccc(NC(=O)c2sccc2C)cc1S(=O)(=O)N(C)C	i	i	i	i	-5.16*	i	i	i	i
CCC1(c2ccc(F)cc2)NC(=O)N(CC(=O)N2CCN(S(=O)(=O)c3ccc(C)cc3)CC2)C1=O (stereo unspecified)	i	i	i	i	i	/	/	/	/
CC(=O)NC1CC2CCCC(C1)N2S(=O)(=O)c1ccccc1 (stereo unspecified)	i	i	i	i	-8.79*	i	i	i	i
CCOC(=O)c1cnc2ccc(C(=O)OC)cc2c1NCCN1CCOCC1	i	i	i	i	i	/	/	/	/
CC(C)(C)CC(=O)O/N=C(\N)c1ccccn1	i	i	i	i	i	/	/	/	/
Cc1nnc(NC(=O)c2ccc(S(=O)(=O)N3CCCCCC3)cc2)o1	i	i	i	i	-12.1*	i	i	i	i
CCCCn1cnc2c(c(-c3ccccc3)c(-c3ccccc3)n2Cc2ccco2)c1=N	i	i	i	i	-14.2*	i	i	i	i
Nc1nc(/C=C/c2ccc(F)cc2)nc(-c2ccccc2O)n1	i	i	i	i	-6.78*	83.7%*	i	i	i
SMILES	RGS4 act	MrgX1 allo act	RGS4 block	MrgX1 agonist	MrgX1 antagonist	MrgX1 ant reconf	HEK293 Ca flux	HEK293 Ca counter	HEK293 Ca cntr2
Cc1ccc(S(=O)(=O)N(CC(=O)N=Nc2c(O)[nH]c3ccccc23)c2cccc(C)c2)cc1	i	i	i	i	i	/	/	/	/
COc1ccccc1NC(=O)NNC(=O)c1ccc2ccccc2c1O	i	i	i	i	i	/	/	/	/
COCCN(C(=O)C1CC1)c1nnc(-c2cccc(C)c2)s1	i	i	i	i	-5.38*	i	i	i	i
Cc1n[nH]c(=O)c2c(NC(=O)CSc3nnc(-c4ccncc4)n3C)oc(C)c12	i	i	i	i	-7.07*	i	i	i	i
CCN(CC)c1ccc(C(=O)NC(=S)N2CCN(Cc3ccc4c(c3)OCO4)CC2)cc1	i	i	i	i	-5.09*	i	i	i	i
COc1ccc(S(=O)(=O)NC2(C(F)(F)F)NC(=O)N(CCc3ccccc3)C2=O)cc1 (stereo unspecified)	i	i	i	i	i	/	/	/	/
c1ccc(CSc2nnc(Cc3ccccn3)o2)cc1	i	i	i	i	-7.78*	i	i	i	i
CC(C)(CN1CCCC1)NC(=O)C1CCC(=O)N(CCCN2CCOCC2)C1 (stereo unspecified)	i	i	i	i	i	/	/	/	/
COC(=O)c1cccc(Nc2ncnc3sccc23)c1	i	i	i	i	-4.52*	i	i	i	i
CCOc1cnc(-c2ccc(OC)cc2)o1	i	i	i	i	-4.6*	i	i	i	i
Cc1ccc2nsnc2c1S(=O)(=O)N1CCN(Cc2ccc3c(c2)OCO3)CC1	i	i	i	i	-7.49*	i	i	i	i
COc1cccc(-c2nn(-c3ccccc3)cc2C(=O)Nc2nccs2)c1	i	i	i	i	i	/	/	/	/
CCc1ccc(NC(=O)CSc2nnc(CNC(=O)c3ccc(OC)cc3)o2)cc1	i	i	i	i	i	/	/	/	/
O=C(COc1ccc(Cl)cc1Cl)NCCCCc1ccccc1	i	i	i	i	i	/	/	/	/

Source: PubChem
